How the values were obtained:
Type in all cases: functional
CCRF-CEM = assay: Inhibitory activity against CCRF-CEM(human leukemic lymphoblastic) cells in culture.; settings: read-out: ID50 (the source's name)
How it was run: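 Human leukemic lymphoblastic CCRF-CEM cells grown in culture with continuous drug exposure for 48 h; growth inhibition measured.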

Mus musculus [1] = assay: In vivo growth inhibitory activity was measured against murine P388 leukemia cells as Percent increase in life span at the dose of 50.0 mg/kg/day
How it was run: (§1)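 Murine P388 leukemia model: 10⁶ tumor cells inoculated ip on day 0. Compound given ip once daily on days 1-4 at the stated dose. Activity was expressed as percent increase in life span relative to untreated controls.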

Mus musculus [2] = assay: In vivo growth inhibitory activity was measured against murine P388 leukemia cells as Percent increase in life span at the dose of 20.0 mg/kg/day; how it was run: as §1
Mus musculus [3] = assay: In vivo growth inhibitory activity was measured against murine P388 leukemia cells as Percent increase in life span at the dose of 4.0 mg/kg/day; how it was run: as §1
Mus musculus [4] = assay: In vivo growth inhibitory activity was measured against murine P388 leukemia cells as Percent increase in life span at the dose of 80.0 mg/kg/day; how it was run: as §1
Mus musculus [5] = assay: In vivo growth inhibitory activity was measured against murine P388 leukemia cells as Percent increase in life span at the dose of 40.0 mg/kg/day; how it was run: as §1
Mus musculus [6] = assay: In vivo growth inhibitory activity was measured against murine P388 leukemia cells as Percent increase in life span at the dose of 2.0 mg/kg/day; how it was run: as §1
Mus musculus [7] = assay: In vivo growth inhibitory activity was measured against murine P388 leukemia cells as percent increase in life span at the dose of 40.0 mg/kg/day; how it was run: as §1

| Compound | IC50 (CCRF-CEM) [nM] | also measured |
| --- | --- | --- |
| CCCCC(=O)OCC(=O)C1=Cc2c(O)c3c(c(O)c2[C@@H](OC2CC(NC(=O)C(F)(F)C(F)(F)F)C(O)C(C)O2)C1)C(=O)c1c(OC)cccc1C3=O (stereo partly drawn) | 560 |  |
| COc1cccc2c1C(=O)c1c(O)c3c(c(O)c1C2=O)C[C@@](O)(C(=O)CO)C[C@@H]3OC1CC(NC(=O)C(F)(F)C(F)(F)F)C(O)C(C)O1 (stereo partly drawn) | 410 | ILS at 50 mg/kg/day (Mus musculus [1]): 372% |
| CCCCC(=O)OCC(=O)[C@]1(O)Cc2c(O)c3c(c(O)c2[C@@H](OC2CC(NC(=O)C(F)(F)C(F)(F)F)C(O)C(C)O2)C1)C(=O)c1c(OC)cccc1C3=O (stereo partly drawn) | 1180 | ILS at 50 mg/kg/day (Mus musculus [1]): 0% |
| COc1cccc2c1C(=O)c1c(O)c3c(c(O)c1C2=O)C[C@@](O)(C(=O)CO)C[C@@H]3OC1CC(NC(=O)C(F)(F)F)C(O)C(C)O1 (stereo partly drawn) | 230 | ILS at 20 mg/kg/day (Mus musculus [2]): 481% |
| COc1cccc2c1C(=O)c1c(O)c3c(c(O)c1C2=O)C[C@@](O)(C(=O)CO)C[C@@H]3OC1CC(NC(=O)C(F)(F)C(F)(F)C(F)(F)F)C(O)C(C)O1 (stereo partly drawn) | 1490 | ILS at 50 mg/kg/day (Mus musculus [1]): 54% |
| COc1cccc2c1C(=O)c1c(O)c3c(c(O)c1C2=O)C[C@@](O)(C(=O)CO)C[C@@H]3O[C@H]1C[C@H](N)[C@H](O)[C@H](C)O1 [DOXORUBICIN] | 66 | ILS at 4 mg/kg/day (Mus musculus [3]): 132% |
| COc1cccc2c1C(=O)c1c(O)c3c(c(O)c1C2=O)C=C(C(C)=O)C[C@@H]3OC1CC(NC(=O)C(F)(F)C(F)(F)C(F)(F)F)C(O)C(C)O1 (stereo partly drawn) | > 13800 |  |
| COc1cccc2c1C(=O)c1c(O)c3c(c(O)c1C2=O)C=C(C(C)=O)C[C@@H]3OC1CC(NC(=O)C(F)(F)C(F)(F)F)C(O)C(C)O1 (stereo partly drawn) | 500 |  |
| COc1cccc2c1C(=O)c1c(O)c3c(c(O)c1C2=O)C=C(C(=O)CO)C[C@@H]3OC1CC(NC(=O)C(F)(F)C(F)(F)F)C(O)C(C)O1 (stereo partly drawn) | 8410 |  |
| CCCCC(=O)OCC(=O)C1=Cc2c(O)c3c(c(O)c2[C@@H](OC2CC(NC(=O)C(F)(F)C(F)(F)C(F)(F)F)C(O)C(C)O2)C1)C(=O)c1c(OC)cccc1C3=O (stereo partly drawn) | 2310 |  |
| CCCCC(=O)OCC(=O)[C@]1(O)Cc2c(O)c3c(c(O)c2[C@@H](OC2CC(NC(=O)C(F)(F)C(F)(F)C(F)(F)F)C(O)C(C)O2)C1)C(=O)c1c(OC)cccc1C3=O (stereo partly drawn) | > 1140 | ILS at 50 mg/kg/day (Mus musculus [1]): 0% |
| COc1cccc2c1C(=O)c1c(O)c3c(c(O)c1C2=O)C[C@@](O)(C(C)=O)C[C@@H]3OC1CC(NC(=O)C(F)(F)F)C(O)C(C)O1 (stereo partly drawn) | 270 | ILS at 80 mg/kg/day (Mus musculus [4]): 83% |
| COc1cccc2c1C(=O)c1c(O)c3c(c(O)c1C2=O)C[C@@](O)(C(C)=O)C[C@@H]3OC1CC(NC(=O)C(F)(F)C(F)(F)F)C(O)C(C)O1 (stereo partly drawn) | 1010 | ILS at 50 mg/kg/day (Mus musculus [1]): 27% |
| COc1cccc2c1C(=O)c1c(O)c3c(c(O)c1C2=O)C[C@@](O)(C(C)=O)C[C@@H]3OC1CC(NC(=O)C(F)(F)C(F)(F)C(F)(F)F)C(O)C(C)O1 (stereo partly drawn) | > 1350 | ILS at 40 mg/kg/day (Mus musculus [5]): 45% |
| COc1cccc2c1C(=O)c1c(O)c3c(c(O)c1C2=O)C[C@@](O)(C(C)=O)C[C@@H]3O[C@H]1C[C@H](N)[C@H](O)[C@H](C)O1 [DAUNORUBICIN] | 40 | ILS at 2 mg/kg/day (Mus musculus [6]): 91% |
| CCCCC(=O)OCC(=O)C1=Cc2c(O)c3c(c(O)c2[C@@H](OC2CC(NC(=O)C(F)(F)F)C(O)C(C)O2)C1)C(=O)c1c(OC)cccc1C3=O (stereo partly drawn) | 1190 | ILS at 40 mg/kg/day (Mus musculus [5]): 27% |
| CCCCC(=O)OCC(=O)[C@]1(O)Cc2c(O)c3c(c(O)c2[C@@H](OC2CC(NC(=O)C(F)(F)F)C(O)C(C)O2)C1)C(=O)c1c(OC)cccc1C3=O (stereo partly drawn) | 240 | ILS at 40 mg/kg/day (Mus musculus [5]): 429% |
| COc1cccc2c1C(=O)c1c(O)c3c(c(O)c1C2=O)C=C(C(=O)CO)C[C@@H]3OC1CC(NC(=O)C(F)(F)C(F)(F)C(F)(F)F)C(O)C(C)O1 (stereo partly drawn) | 7300 |  |
| COc1cccc2c1C(=O)c1c(O)c3c(c(O)c1C2=O)C=C(C(=O)CO)C[C@@H]3OC1CC(NC(=O)C(F)(F)F)C(O)C(C)O1 (stereo partly drawn) | 5790 | ILS at 40 mg/kg/day (Mus musculus [7]): 63% |
| COc1cccc2c1C(=O)c1c(O)c3c(c(O)c1C2=O)C=C(C(C)=O)C[C@@H]3OC1CC(NC(=O)C(F)(F)F)C(O)C(C)O1 (stereo partly drawn) |  | ILS at 40 mg/kg/day (Mus musculus [5]): 45% |
